Measurements published in ChEMBL document CHEMBL1765070, “Structure-based design of potent and selective 3-phosphoinositide-dependent kinase-1 (PDK1) inhibitors” (J Med Chem, 2011).

Key:
[1] = molecular target: Rho-associated protein kinase 2 (Homo sapiens) (UniProt O75116); assay: Inhibition of human ROCK2 assessed as residual activity at 10 uM
[2] = molecular target: Inhibitor of nuclear factor kappa-B kinase subunit alpha (Homo sapiens, UniProt O15111); assay: Inhibition of IKK1
[3] = molecular target: cAMP-dependent protein kinase catalytic subunit PRKX (Homo sapiens) (UniProt P51817); assay: Inhibition of human PrKX assessed as residual activity at 10 uM
Sequence of cAMP-dependent protein kinase catalytic subunit PRKX (Homo sapiens) (P51817 whole entry): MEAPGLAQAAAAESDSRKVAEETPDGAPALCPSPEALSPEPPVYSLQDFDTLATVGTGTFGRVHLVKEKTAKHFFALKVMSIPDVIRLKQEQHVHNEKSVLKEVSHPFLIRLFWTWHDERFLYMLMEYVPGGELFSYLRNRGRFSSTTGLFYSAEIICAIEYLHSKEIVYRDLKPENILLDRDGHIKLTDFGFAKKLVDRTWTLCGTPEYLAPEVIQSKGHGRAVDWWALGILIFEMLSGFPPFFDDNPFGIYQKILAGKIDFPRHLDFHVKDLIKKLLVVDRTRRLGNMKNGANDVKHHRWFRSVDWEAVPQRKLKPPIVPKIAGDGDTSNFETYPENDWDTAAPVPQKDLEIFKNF

[4] = system: K562; assay: Antiproliferative activity against human K562 cells; type: functional, cell-based
[5] = molecular target: NUAK family SNF1-like kinase 1 (Homo sapiens) (UniProt O60285); assay: Inhibition of human ARK5 assessed as residual activity at 10 uM
Sequence of NUAK family SNF1-like kinase 1 (Homo sapiens) (O60285 whole entry): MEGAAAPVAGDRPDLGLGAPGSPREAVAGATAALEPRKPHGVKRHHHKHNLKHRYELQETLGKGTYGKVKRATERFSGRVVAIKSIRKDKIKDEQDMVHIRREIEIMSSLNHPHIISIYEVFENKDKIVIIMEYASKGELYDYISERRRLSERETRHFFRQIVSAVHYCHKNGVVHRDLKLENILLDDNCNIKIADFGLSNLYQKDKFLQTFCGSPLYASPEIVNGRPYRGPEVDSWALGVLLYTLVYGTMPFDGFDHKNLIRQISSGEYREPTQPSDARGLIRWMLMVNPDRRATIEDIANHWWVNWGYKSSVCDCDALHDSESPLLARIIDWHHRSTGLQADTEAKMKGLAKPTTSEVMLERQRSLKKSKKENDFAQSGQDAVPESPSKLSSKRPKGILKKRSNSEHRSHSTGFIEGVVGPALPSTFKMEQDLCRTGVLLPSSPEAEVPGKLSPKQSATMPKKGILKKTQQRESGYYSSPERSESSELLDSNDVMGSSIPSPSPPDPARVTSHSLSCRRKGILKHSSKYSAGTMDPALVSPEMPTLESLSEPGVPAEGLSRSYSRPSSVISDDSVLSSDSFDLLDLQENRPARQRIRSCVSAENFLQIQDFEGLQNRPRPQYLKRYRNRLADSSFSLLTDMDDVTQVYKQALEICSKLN

[6] = molecular target: Serine/threonine-protein kinase BRSK2 (Homo sapiens) (UniProt Q8IWQ3); assay: Inhibition of human BRSK2 assessed as residual activity at 10 uM
[7] = molecular target: Ribosomal protein S6 kinase alpha-6 (Homo sapiens) (UniProt Q9UK32); assay: Inhibition of human RSK4 assessed as residual activity at 10 uM
[8] = molecular target: Serine/threonine-protein kinase 17A (Homo sapiens) (UniProt Q9UEE5); assay: Inhibition of human DRAK1 assessed as residual activity at 10 uM
Sequence of Serine/threonine-protein kinase 17A (Homo sapiens) (Q9UEE5 whole entry): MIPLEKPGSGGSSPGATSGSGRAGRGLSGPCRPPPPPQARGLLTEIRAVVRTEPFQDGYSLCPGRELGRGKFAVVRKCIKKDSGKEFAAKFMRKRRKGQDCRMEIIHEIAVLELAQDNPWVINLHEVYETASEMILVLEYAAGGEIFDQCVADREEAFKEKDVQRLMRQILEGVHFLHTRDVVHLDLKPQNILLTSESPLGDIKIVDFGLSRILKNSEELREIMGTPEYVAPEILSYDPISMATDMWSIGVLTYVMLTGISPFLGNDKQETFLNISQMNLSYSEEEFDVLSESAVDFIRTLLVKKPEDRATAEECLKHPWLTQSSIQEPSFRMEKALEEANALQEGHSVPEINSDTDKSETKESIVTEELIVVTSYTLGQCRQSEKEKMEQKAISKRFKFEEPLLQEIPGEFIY

[9] = molecular target: RAC-alpha serine/threonine-protein kinase (Homo sapiens, UniProt P31749); assay: Inhibition of AKT1
[10] = system: OCI-AML2; assay: Antiproliferative activity against human OCI-AML2 cells; type: functional, cell-based
[11] = system: Hepatocyte growth factor receptor (Homo sapiens), P08581 [D1246H]; assay: Inhibition of human MET D1246H mutant assessed as residual activity at 10 uM
[12] = Antiproliferative activity against human OCI-AML3 cells; type: functional, cell-based; details: OCI-AML-3
[13] = system: Mus musculus; assay: Inhibition of PDK1-mediated RSK phosphorylation at Ser221 residue in human OCI-AML-2 cells xenografted in SCID mouse at 100 mg/kg, ip after 3 hrs by LC/MS/MS analysis; details: OCI-AML2, ip, read-out: INH
[14] = molecular target: Ribosomal protein S6 kinase alpha-1 (Rattus norvegicus) (UniProt Q63531); assay: Inhibition of rat RSK1 assessed as residual activity at 10 uM
Sequence of Ribosomal protein S6 kinase alpha-1 (Rattus norvegicus) (Q63531 whole entry): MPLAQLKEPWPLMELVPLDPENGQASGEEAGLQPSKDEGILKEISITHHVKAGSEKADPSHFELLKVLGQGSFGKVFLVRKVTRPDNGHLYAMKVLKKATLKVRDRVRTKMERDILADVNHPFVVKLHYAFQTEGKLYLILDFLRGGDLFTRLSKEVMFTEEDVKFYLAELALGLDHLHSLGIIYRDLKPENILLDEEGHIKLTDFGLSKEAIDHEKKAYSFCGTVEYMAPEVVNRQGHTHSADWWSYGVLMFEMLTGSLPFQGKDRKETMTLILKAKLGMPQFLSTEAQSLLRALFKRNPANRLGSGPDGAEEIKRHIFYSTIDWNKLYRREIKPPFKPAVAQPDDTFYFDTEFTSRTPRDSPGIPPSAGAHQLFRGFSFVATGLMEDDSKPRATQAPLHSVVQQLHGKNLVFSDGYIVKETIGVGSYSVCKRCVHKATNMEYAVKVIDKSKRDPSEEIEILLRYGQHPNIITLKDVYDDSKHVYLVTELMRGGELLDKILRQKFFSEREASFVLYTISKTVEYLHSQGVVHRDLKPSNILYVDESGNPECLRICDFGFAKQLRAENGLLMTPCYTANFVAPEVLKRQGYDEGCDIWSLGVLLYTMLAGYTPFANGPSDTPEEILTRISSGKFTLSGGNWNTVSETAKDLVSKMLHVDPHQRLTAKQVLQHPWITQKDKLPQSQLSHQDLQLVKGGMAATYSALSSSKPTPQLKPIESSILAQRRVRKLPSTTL

[15] = molecular target: Serine/threonine-protein kinase Sgk2 (Homo sapiens) (UniProt Q9HBY8); assay: Inhibition of human SGK2 assessed as residual activity at 10 uM
[16] = molecular target: Protein kinase C zeta type (Homo sapiens) (UniProt Q05513); assay: Inhibition of human PKCzeta assessed as residual activity at 10 uM
[17] = molecular target: Proto-oncogene tyrosine-protein kinase receptor Ret (Homo sapiens) (UniProt P07949); assay: Inhibition of human RET assessed as residual activity at 10 uM
[18] = molecular target: Serine/threonine-protein kinase NLK (Homo sapiens) (UniProt Q9UBE8); assay: Inhibition of human NLK assessed as residual activity at 10 uM
[19] = system: Mus musculus; assay: Inhibition of PDK1-mediated RSK phosphorylation at Ser221 residue in human OCI-AML-2 cells xenografted in SCID mouse at 100 mg/kg, ip after 6 hrs by LC/MS/MS analysis; details: OCI-AML2, ip, read-out: INH
[20] = molecular target: Glycogen synthase kinase-3 beta (Homo sapiens, UniProt P49841); assay: Inhibition of GSK3B
[21] = molecular target: Ribosomal protein S6 kinase alpha-2 (Homo sapiens) (UniProt Q15349); assay: Inhibition of human RSK3 assessed as residual activity at 10 uM
[22] = molecular target: Phosphatidylinositol 4,5-bisphosphate 3-kinase catalytic subunit gamma isoform (Homo sapiens, UniProt P48736); assay: Inhibition of PI3Kgamma
[23] = molecular target: Serine/threonine-protein kinase Sgk1 (Homo sapiens) (UniProt O00141); assay: Inhibition of human SGK assessed as residual activity at 10 uM
[24] = system: HEL; assay: Antiproliferative activity against human HEL 92.1.7 cells; type: functional, cell-based
[25] = system: Mus musculus; assay: Inhibition of PDK1-mediated AKT phosphorylation at Thr308 residue in human OCI-AML-2 cells xenografted in SCID mouse at 100 mg/kg, ip after 3 hrs by LC/MS/MS analysis; details: OCI-AML2, ip, read-out: INH
[26] = system: Hepatocyte growth factor receptor (Homo sapiens), P08581 [Y1248H]; assay: Inhibition of human MET Y1248H assessed as residual activity at 10 uM
[27] = AUC in SCID mouse xenografted with human OCI-AML-2 cells at 100 mg/kg, ip administered as a single dose by LC/MS/MS analysis; type: ADME, organism-based; parameters: dose 100 mg/kg, route intraperitoneal; details: in vivo
How it was run: (§1)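 SCID mice with subcutaneous OCI-AML2 xenografts (~500-600 mm3) received a single 100 mg/kg ip dose in 1% DMSO, 20% PEG400, pH 4.2. hIGF-I was injected iv at 3 or 6 h, with blood and tumor taken 10 min after. Compound levels were measured by LC/MS/MS.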

[28] = Cmax in SCID mouse xenografted with human OCI-AML-2 cells at 100 mg/kg, ip administered as a single dose by LC/MS/MS analysis; type: ADME, organism-based; parameters: dose 100 mg/kg, route intraperitoneal; details: in vivo; how it was run: as §1
[29] = molecular target: Rho-associated protein kinase 2 (Rattus norvegicus) (UniProt Q62868); assay: Inhibition of rat ROCK2 assessed as residual activity at 10 uM
Sequence of Rho-associated protein kinase 2 (Rattus norvegicus) (Q62868 whole entry, looked up): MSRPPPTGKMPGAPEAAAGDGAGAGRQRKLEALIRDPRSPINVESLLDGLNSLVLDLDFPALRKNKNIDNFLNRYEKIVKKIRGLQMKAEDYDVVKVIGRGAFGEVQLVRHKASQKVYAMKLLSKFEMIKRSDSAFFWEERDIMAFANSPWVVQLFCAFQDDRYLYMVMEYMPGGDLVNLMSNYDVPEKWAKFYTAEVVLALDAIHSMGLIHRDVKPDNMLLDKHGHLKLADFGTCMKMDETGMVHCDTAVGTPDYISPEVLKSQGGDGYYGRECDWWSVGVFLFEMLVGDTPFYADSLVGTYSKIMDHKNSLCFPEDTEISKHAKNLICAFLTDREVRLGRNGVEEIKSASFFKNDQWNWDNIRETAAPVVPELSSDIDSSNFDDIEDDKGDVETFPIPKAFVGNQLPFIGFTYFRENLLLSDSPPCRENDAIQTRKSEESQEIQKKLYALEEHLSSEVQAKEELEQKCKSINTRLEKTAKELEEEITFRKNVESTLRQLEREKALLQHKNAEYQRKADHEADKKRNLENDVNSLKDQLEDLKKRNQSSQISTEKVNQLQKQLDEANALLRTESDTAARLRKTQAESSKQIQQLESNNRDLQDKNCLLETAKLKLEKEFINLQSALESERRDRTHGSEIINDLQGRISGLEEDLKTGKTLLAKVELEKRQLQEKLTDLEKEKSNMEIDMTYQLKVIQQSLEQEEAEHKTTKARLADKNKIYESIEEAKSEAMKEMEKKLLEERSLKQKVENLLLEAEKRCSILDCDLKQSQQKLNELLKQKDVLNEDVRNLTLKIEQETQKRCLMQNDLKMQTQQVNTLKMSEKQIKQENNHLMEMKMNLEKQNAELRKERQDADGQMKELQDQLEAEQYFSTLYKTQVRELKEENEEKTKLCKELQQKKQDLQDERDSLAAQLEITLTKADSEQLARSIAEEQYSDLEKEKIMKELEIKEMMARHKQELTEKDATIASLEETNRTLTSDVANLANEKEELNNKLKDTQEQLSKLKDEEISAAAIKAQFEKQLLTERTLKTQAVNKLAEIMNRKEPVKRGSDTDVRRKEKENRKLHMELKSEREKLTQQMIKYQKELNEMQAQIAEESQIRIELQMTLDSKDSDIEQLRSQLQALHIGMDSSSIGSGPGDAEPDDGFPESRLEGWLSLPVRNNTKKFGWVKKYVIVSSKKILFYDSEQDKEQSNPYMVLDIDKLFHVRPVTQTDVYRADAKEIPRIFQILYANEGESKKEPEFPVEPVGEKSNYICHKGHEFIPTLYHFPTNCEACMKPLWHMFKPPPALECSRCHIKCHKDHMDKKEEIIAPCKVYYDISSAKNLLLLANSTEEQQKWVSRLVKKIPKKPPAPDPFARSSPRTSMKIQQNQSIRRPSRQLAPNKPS

[30] = Antiproliferative activity against human F-36P cells; type: functional, cell-based
[31] = molecular target: Mitogen-activated protein kinase kinase kinase 5 (Homo sapiens, UniProt Q99683); assay: Inhibition of ASK1
[32] = molecular target: T1, TGF-beta receptor type-1 (Homo sapiens, UniProt P36897); assay: Inhibition of ALK5
T1 sequence (P36897 whole entry): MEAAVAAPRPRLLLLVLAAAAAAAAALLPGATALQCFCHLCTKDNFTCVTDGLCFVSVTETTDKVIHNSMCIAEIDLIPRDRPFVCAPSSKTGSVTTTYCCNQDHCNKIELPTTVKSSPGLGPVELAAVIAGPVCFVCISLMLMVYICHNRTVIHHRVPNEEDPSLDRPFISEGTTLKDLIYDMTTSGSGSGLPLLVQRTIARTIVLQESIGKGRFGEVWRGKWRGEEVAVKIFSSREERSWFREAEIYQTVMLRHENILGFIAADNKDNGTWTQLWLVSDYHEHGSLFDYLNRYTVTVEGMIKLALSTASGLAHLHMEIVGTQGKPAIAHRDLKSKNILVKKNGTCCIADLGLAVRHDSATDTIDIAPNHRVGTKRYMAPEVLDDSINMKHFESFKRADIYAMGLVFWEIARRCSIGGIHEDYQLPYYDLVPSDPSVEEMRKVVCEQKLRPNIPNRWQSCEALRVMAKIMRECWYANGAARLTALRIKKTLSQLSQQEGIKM

[33] = molecular target: Ribosomal protein S6 kinase alpha-3 (Homo sapiens) (UniProt P51812); assay: Inhibition of human RSK2 assessed as residual activity at 10 uM
[34] = molecular target: Serine/threonine-protein kinase BRSK1 (Homo sapiens) (UniProt Q8TDC3); assay: Inhibition of human BRSK1 assessed as residual activity at 10 uM
[35] = molecular target: Tyrosine-protein kinase SYK (Homo sapiens, UniProt P43405); assay: Inhibition of SYK
[36] = molecular target: Serine/threonine-protein kinase Chk2 (Homo sapiens) (UniProt O96017); assay: Inhibition of human CHK2 assessed as residual activity at 10 uM
[37] = system: Mus musculus; assay: Inhibition of PDK1-mediated AKT phosphorylation at Thr308 residue in human OCI-AML-2 cells xenografted in SCID mouse at 100 mg/kg, ip after 6 hrs by LC/MS/MS analysis; details: OCI-AML2, ip, read-out: INH
[38] = molecular target: Vascular endothelial growth factor receptor 2 (Homo sapiens, UniProt P35968); assay: Inhibition of VEGFR2
[39] = molecular target: RAC-gamma serine/threonine-protein kinase (Homo sapiens) (UniProt Q9Y243); assay: Inhibition of human PKBgamma assessed as residual activity at 10 uM
Sequence of RAC-gamma serine/threonine-protein kinase (Homo sapiens) (Q9Y243 whole entry): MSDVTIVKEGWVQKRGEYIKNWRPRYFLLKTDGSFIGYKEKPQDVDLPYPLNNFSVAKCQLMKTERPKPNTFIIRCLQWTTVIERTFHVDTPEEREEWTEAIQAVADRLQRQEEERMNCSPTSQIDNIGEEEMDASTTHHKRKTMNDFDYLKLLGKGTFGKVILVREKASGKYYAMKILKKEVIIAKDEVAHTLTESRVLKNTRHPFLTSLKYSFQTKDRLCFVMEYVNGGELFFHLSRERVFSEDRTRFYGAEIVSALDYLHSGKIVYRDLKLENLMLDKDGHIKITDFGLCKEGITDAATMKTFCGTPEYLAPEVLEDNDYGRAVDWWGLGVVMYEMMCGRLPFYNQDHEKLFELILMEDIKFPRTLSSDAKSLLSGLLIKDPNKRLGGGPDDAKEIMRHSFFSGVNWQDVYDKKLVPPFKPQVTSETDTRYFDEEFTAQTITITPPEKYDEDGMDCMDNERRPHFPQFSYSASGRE

[40] = molecular target: Ribosomal protein S6 kinase alpha-1 (Homo sapiens) (UniProt Q15418); assay: Inhibition of human RSK1 assessed as residual activity at 10 uM
[41] = molecular target: Death-associated protein kinase 3 (Homo sapiens) (UniProt O43293); assay: Inhibition of human ZIPK assessed as residual activity at 10 uM
Sequence of Death-associated protein kinase 3 (Homo sapiens) (O43293 whole entry, looked up): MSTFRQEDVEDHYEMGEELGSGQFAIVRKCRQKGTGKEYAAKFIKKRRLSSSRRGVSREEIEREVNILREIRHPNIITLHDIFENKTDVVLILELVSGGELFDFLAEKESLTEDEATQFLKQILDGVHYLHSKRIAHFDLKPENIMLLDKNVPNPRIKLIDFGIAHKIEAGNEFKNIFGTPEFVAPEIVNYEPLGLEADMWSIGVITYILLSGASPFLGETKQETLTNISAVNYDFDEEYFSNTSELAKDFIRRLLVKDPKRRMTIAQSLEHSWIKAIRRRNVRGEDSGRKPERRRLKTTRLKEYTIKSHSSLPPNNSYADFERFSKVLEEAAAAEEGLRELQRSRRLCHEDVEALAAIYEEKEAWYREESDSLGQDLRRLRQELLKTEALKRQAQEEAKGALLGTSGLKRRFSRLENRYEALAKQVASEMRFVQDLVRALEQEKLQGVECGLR

[42] = molecular target: 3-phosphoinositide-dependent protein kinase 1 (Homo sapiens) (UniProt O15530); assay: Inhibition of human PDK1 assessed as residual activity at 10 uM
Sequence of 3-phosphoinositide-dependent protein kinase 1 (Homo sapiens) (O15530 whole entry): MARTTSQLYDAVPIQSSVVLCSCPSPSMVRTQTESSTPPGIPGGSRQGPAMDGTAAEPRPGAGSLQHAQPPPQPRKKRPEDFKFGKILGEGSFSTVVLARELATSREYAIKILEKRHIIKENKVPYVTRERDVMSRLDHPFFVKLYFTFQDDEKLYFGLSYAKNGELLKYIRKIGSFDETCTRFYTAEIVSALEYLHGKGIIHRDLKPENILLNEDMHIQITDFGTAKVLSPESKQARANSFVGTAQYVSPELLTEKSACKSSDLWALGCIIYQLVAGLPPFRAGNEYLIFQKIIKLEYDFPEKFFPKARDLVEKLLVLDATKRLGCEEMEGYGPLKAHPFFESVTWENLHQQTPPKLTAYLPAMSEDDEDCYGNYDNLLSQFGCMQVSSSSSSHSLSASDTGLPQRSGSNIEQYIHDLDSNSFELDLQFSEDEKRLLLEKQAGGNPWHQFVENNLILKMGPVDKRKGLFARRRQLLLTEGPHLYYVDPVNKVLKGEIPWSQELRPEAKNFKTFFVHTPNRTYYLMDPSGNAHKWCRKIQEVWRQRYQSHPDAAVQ

Activity [1]: 26%
IC50 [2]: > 25.1 µM
Activity [3]: 4%
IC50 [4]: 18 µM
Activity [5]: 16%
Activity [6]: 44%
Activity [7]: 12%
Activity [8]: 23%
IC50 [9]: > 10 µM
IC50 [10]: 0.35 µM
Activity [11]: 43%
Activity [14]: 34%
Activity [15]: -2%
Activity [16]: 29%
Activity [17]: 46%
Activity [18]: 38%
IC50 [20]: > 25.1 µM
Activity [21]: 14%
IC50 [22]: 25.1 µM
Activity [23]: 13%
Activity [26]: 49%
AUC [27]: 31400 ng·h/mL
Cmax [28]: 4510 ng/mL
Activity [29]: 17%
IC50 [31]: > 27.5 µM
IC50 ([32]; read-out: IC50): > 10 µM
IC50 ([32]; read-out: pIC50 (converted)): > 10 µM
Activity [33]: 28%
Activity [34]: 33%
IC50 [35]: > 25.1 µM
Activity [36]: 29%
IC50 [38]: > 10 µM
Activity [39]: 22%
Activity [40]: 46%
Activity [42]: 0%
SMILES: CNc1nc(-c2ccc3c(N)n[nH]c3c2)cc(N2C[C@@H](C(=O)NC3CCCCC3)CC[C@H]2C)n1
IC50 [12]: 0.52 µM
inhibition in vivo at 100 mg/kg [13]: 57%
inhibition in vivo at 100 mg/kg [19]: 71%
IC50 [24]: > 30 µM
inhibition in vivo at 100 mg/kg [25]: 58%
IC50 [30]: 0.28 µM
inhibition in vivo at 100 mg/kg [37]: 29%
Activity [41]: 21%
